Assay results as given in ChEMBL document CHEMBL4190281, “Azacyclo-indoles and Phenolics from the Flowers of Juglans regia” (J Nat Prod, 2017).
pIC50: −log10 of the molar value.

How the values were obtained:
HepG2 = experiment: Growth inhibition of human HepG2 cells after 96 hrs by MTT assay; format: functional, cell-based; settings: HepG2, 96 h
BGC-823 = experiment: Growth inhibition of human BGC823 cells after 96 hrs by MTT assay; format: functional, cell-based; settings: BGC-823, 96 h
Summary of the method: (§1)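 Cancer cell lines exposed continuously to each sample for 96 h; growth read by MTT assay. IC50, the concentration inhibiting cell growth by 50%, taken as the mean of three replicates. Taxol and NK109 served as positive controls.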

HCT-116 = experiment: Growth inhibition of human HCT116 cells after 96 hrs by MTT assay; format: functional, cell-based; settings: HCT-116, 96 h; summary of the method: as §1
NCI-H1650 = experiment: Growth inhibition of human NCI-H1650 cells after 96 hrs by MTT assay; format: functional, cell-based; settings: NCI-H1650, 96 h; summary of the method: as §1
A2780 = experiment: Growth inhibition of human A2780 cells after 96 hrs by MTT assay; format: functional, cell-based; settings: A2780, 96 h; summary of the method: as §1
[1] = Cytotoxicity against rat IEC-6 cells assessed as survival rate at 10 uM after 48 hrs by MTT assay relative to control; format: cell-based; settings: read-out: Survival
Summary of the method: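 MTT read-out of viability in normal IEC-6 intestinal cells co-incubated with compound at 10 μM; readings at 0, 24 and 48 h of coculture (n = 5); survival expressed against a blank control group.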

pIC50 (HepG2) | pIC50 (BGC-823) | pIC50 (HCT-116) | pIC50 (NCI-H1650) | pIC50 (A2780) | SMILES | viability at 48 h, 10 µM [1]
< 5.00 | < 5.00 | < 5.00 | < 5.00 | < 5.00 | Nc1ncnc2c1ncn2[C@H]1CCC(=O)c2c(O)ccc(O)c21 | 
< 5.00 | < 5.00 | < 5.00 | < 5.00 | < 5.00 | Nc1ncnc2c1ncn2[C@@H]1CCC(=O)c2c(O)ccc(O)c21 | 
< 5.00 | < 5.00 | < 5.00 | < 5.00 | < 5.00 | NC(=O)[C@@H]1CCC(=O)c2cccc(O)c2N1 | 
< 5.00 | < 5.00 | < 5.00 | < 5.00 | < 5.00 | O=C1CC[C@@H](c2c[nH]c3ccccc23)c2c(O)ccc(O)c21 | 
< 5.00 | < 5.00 | < 5.00 | < 5.00 | < 5.00 | CCOCc1ccc(C=O)n1CCc1ccc(O)cc1 | 
< 5.00 | < 5.00 | < 5.00 | < 5.00 | < 5.00 | Nc1ncnc2c1ncn2[C@@H]1CCC(=O)c2cccc(O)c21 | 
< 5.00 | < 5.00 | < 5.00 | < 5.00 | < 5.00 | O=C1CC[C@@H]2c3c([nH]c4ccccc34)CCN12 | 
< 5.00 | < 5.00 | < 5.00 | < 5.00 | < 5.00 | NC(=O)[C@H]1CCC(=O)c2cccc(O)c2N1 | 
< 5.00 | < 5.00 | < 5.00 | < 5.00 | < 5.00 | Nc1ncnc2c1ncn2C1CCC(=O)c2cccc(O)c21 (racemic) | 
< 5.00 | < 5.00 | < 5.00 | < 5.00 | < 5.00 | NC(=O)C1CCC(=O)c2cccc(O)c2N1 (racemic) | 
< 5.00 | < 5.00 | < 5.00 | < 5.00 | < 5.00 | O=C1CCC(c2c[nH]c3ccccc23)c2c(O)ccc(O)c21 (racemic) | 

The next lines start with the compound.

SMILES | pIC50 (HepG2) | pIC50 (BGC-823) | pIC50 (HCT-116) | pIC50 (NCI-H1650) | pIC50 (A2780) | viability at 48 h, 10 µM [1]
COc1ccc2c(c[n+](C)c3c4cc5c(cc4ccc23)OCO5)c1O | 5.92 | 5.74 | 5.40 | 5.76 | 6.05 | 
O=Cc1ccc2n1CCc1c([nH]c3ccccc13)C2 | 5.73 | 5.64 | 5.54 | 5.54 | 6.02 | 79.6%
O=C1CC[C@H]2c3c([nH]c4ccccc34)CCN12 | < 5.00 | < 5.00 | < 5.00 | < 5.00 | < 5.00 | 
O=C1CC[C@H](c2c[nH]c3ccccc23)c2c(O)ccc(O)c21 | < 5.00 | < 5.00 | < 5.00 | < 5.00 | < 5.00 | 
Nc1ncnc2c1ncn2[C@H]1CCC(=O)c2cccc(O)c21 | < 5.00 | < 5.00 | < 5.00 | < 5.00 | < 5.00 | 
Nc1ncnc2c1ncn2C1CCC(=O)c2c(O)ccc(O)c21 (racemic) | < 5.00 | < 5.00 | < 5.00 | < 5.00 | < 5.00 | 
O=C1CCC2c3c([nH]c4ccccc34)CCN12 (racemic) | < 5.00 | < 5.00 | < 5.00 | < 5.00 | < 5.00 | 
CC(=O)O[C@H]1C(=O)[C@@]2(C)[C@H]([C@H](OC(=O)c3ccccc3)[C@]3(O)C[C@H](OC(=O)[C@H](O)[C@@H](NC(=O)c4ccccc4)c4ccccc4)C(C)=C1C3(C)C)[C@]1(OC(C)=O)CO[C@@H]1C[C@@H]2O [PACLITAXEL] |  | 9.22 | 9.70 | < 6.00 | 7.69 | 
